Measurements taken from ChEMBL document CHEMBL1124838, “5-Hydroxytryptamine (5-HT3) receptor antagonists. 2. 1-Indolinecarboxamides” (J Med Chem, 1990).

Molecular target: Serotonin 3 (5-HT3) receptor (Rattus norvegicus) (UniProt P35563+Q9JJ16)
Assay: Antagonist potency to 5-hydroxytryptamine 3 receptor was assayed by antagonism of the 5-HT-evoked reflex bradycardia [Bezold-Jarisch(BJ) reflex] in rats
Assay type: functional
Summary of the method: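 Male rats (260–290 g) anesthetized with urethane (1.25 g/kg ip); blood pressure and heart rate recorded. 5-HT given repeatedly at a submaximal 6 μg/kg iv, and heart-rate changes quantified. Test drug given iv before 5-HT. ID50 is the dose that cuts the 5-HT-evoked response to 50% of control.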

| Compound | ID50 [µg/kg] |
| --- | --- |
| CN1C2CCC1CC(NC(=O)C1=CC(C)(C)c3ccccc31)C2 (centres undefined) | 1 |
| CN1C2CCC1CC(NC(=O)N1CCc3cc([N+](=O)[O-])ccc31)C2 (centres undefined) | > 10 |
| CN1C2CCC1CC(NC(=O)N1CC(c3ccccc3)c3ccccc31)C2 (centres undefined) | 1.8 |
| CC1c2ccccc2N(C(=O)NC2CC3CCC(C2)N3C)C1C (centres undefined) | 0.5 |
| CC1Cc2ccccc2N1C(=O)NC1CC2CCC(C1)N2C (centres undefined) | 0.8 |
| CN1C2CCC1CC(NC(=O)N1CC3(CC3)c3ccccc31)C2 (centres undefined) | 3.5 |
| CN1C2CCC1CC(NC(=O)N1CCCc3ccccc31)C2 (centres undefined) | > 100 |
| CCN1C2CCC1CC(NC(=O)N1CCc3ccccc31)C2 (centres undefined) | > 10 |
| CN1C2CCC1CC(NC(=O)n1cc(-c3ccccc3)c3ccccc31)C2 (centres undefined) | 5.1 |
| CN1C2CCC1CC(NC(=O)N1CCc3ccccc31)C2 (centres undefined) | 1.4 |
| CCC1CN(C(=O)NC2CC3CCC(C2)N3C)c2ccccc21 (centres undefined) | 1.5 |
| CN1C2CCCC1CC(NC(=O)c1nn(C)c3ccccc13)C2 (centres undefined) | 0.7 |
| COc1ccc2c(c1)CCN2C(=O)NC1CC2CCC(C1)N2C (centres undefined) | > 10 |
| CCc1cn(C(=O)NC2CC3CCC(C2)N3C)c2ccccc12 (centres undefined) | 2 |
| CN1C2CCC1CC(OC(=O)N1CCc3ccccc31)C2 (centres undefined) | 4.3 |
| CN1C2CCC1CC(NC(=O)N1CC3(CCCCC3)c3ccccc31)C2 (centres undefined) | 3.6 |
| CN1C2CCC1CC(NC(=O)n1ccc3ccccc31)C2 (centres undefined) | 7.1 |
| CN1C2CCCC1CC(NC(=O)N1CCc3ccccc31)C2 (centres undefined) | 12.5 |
| CN1C2CCC1CC(NC(=O)N1CC3(CCCC3)c3ccccc31)C2 (centres undefined) | 1.2 |
| CN1C2CCC1CC(NC(=O)N1CCc3cc(Cl)ccc31)C2 (centres undefined) | > 10 |
| CN1C2CCC1CC(NC(=O)N1CCc3cc(F)ccc31)C2 (centres undefined) | > 10 |
| Cc1cn(C(=O)NC2CC3CCC(C2)N3C)c2ccccc12 (centres undefined) | 1.6 |
| CC1CN(C(=O)NC2CC3CCC(C2)N3C)c2ccccc21 (centres undefined) | 3 |
| CC1N(C(=O)NC2CC3CCC(C2)N3C)c2ccccc2C1(C)C (centres undefined) | 1.4 |
